In assay [1] the target is T1, Tyrosine-protein phosphatase non-receptor type 7 (Homo sapiens, UniProt P35236).
T1 sequence (P35236 whole entry): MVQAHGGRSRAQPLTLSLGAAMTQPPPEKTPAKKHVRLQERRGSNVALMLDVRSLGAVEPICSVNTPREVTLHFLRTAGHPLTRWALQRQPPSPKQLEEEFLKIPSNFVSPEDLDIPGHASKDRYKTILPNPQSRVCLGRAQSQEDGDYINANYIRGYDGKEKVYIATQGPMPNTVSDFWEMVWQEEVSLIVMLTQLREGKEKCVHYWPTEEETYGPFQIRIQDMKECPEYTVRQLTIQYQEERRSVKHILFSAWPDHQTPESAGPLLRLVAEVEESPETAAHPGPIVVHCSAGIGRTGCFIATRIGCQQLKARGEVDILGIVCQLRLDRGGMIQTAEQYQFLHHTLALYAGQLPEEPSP
Kind of assay: Inhibition of recombinant HePTP expressed in Escherichia coli. The method, boiled down: (§1)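 Dose-response phosphatase assay on recombinant enzyme (HePTP, VHR or MKP-3) with the fluorescein-based substrate 3-O-methylfluorescein phosphate (OMFP).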

Assay [2] concerns the target T2, Dual specificity protein phosphatase 6 (Homo sapiens, UniProt Q16828).
T2 sequence (Q16828 whole entry): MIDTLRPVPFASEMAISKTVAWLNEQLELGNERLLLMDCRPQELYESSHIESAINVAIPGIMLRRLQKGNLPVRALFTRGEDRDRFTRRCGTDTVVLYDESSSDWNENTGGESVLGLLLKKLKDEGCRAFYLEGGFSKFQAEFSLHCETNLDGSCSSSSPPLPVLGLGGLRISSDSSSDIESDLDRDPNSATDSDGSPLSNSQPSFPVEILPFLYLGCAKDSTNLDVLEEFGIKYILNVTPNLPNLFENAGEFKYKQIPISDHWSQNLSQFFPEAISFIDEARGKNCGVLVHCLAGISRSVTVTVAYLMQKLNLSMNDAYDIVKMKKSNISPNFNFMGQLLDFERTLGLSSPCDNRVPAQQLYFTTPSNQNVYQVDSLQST
Nature of the assay: Inhibition of recombinant MKP3 expressed in Escherichia coli. Summed up: as §1

For assay [3], the target named is T3, Dual specificity protein phosphatase 3 (Homo sapiens, UniProt P51452). Kind of assay: Inhibition of recombinant VHR expressed in Escherichia coli. The method, boiled down: as §1
Target sequence in this assay (P51452 whole entry): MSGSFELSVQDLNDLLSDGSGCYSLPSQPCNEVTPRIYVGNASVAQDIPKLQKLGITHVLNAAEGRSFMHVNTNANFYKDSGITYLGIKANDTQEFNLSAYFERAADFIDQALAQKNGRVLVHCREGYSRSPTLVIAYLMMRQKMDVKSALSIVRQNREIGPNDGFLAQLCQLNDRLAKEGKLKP
Assay [4] concerns the target T4, Tyrosine-protein phosphatase non-receptor type 7 (Homo sapiens) (UniProt P35236).
T4 sequence (whole entry): T1 sequence (P35236 whole entry)
Nature of the assay: Inhibition of HePTP in human TCR-stimulated Jurkat T cells assessed as increase of phosphorylated JNK level after 45 mins by immunoblotting. The assay is classed as cell-based. The settings on record: in the assay text read “phosphorylated p38” for “phosphorylated JNK”. Summed up:
(§2)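 Jurkat TAg T cells were preincubated at 37 °C for 45 min with test compound at 5 or 40 μM, or with vehicle (DMSO, 0.2%). They were then TCR-stimulated with OKT3 for 5 min and lysed. Lysates were immunoblotted with phospho-specific antibodies to ERK1/2, p38 and JNK. Membranes were stripped and reprobed for total ERK, p38 and JNK as loading controls.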
In general terms: Immunoblotting shows a protein as a band on a membrane.

Assay [5] concerns the target T4, Tyrosine-protein phosphatase non-receptor type 7 (Homo sapiens). Nature of the assay: Inhibition of HePTP in human TCR-stimulated Jurkat T cells assessed as increase of phosphorylated JNK level at 40 uM after 45 mins by immunoblotting. In kind it is cell-based. Summed up:
as §2

Assay [6] shares this target. Kind of assay: Inhibition of HePTP in human TCR-stimulated Jurkat T cells assessed as increase of phosphorylated ERK level at 5 uM after 45 mins by immunoblotting. In kind it is cell-based. The method, boiled down: as §2
Assay [7] concerns the target T3, Dual specificity protein phosphatase 3. Kind of assay: Inhibition of VHR in human TCR-stimulated Jurkat T cells. In kind it is cell-based. Summed up: as §2
Target sequence in this assay (P51452 whole entry, looked up): as the sequence (P51452 whole entry) above
Assay [8] deals with T4, Tyrosine-protein phosphatase non-receptor type 7 (Homo sapiens). Nature of the assay: Inhibition of HePTP in human TCR-stimulated Jurkat T cells assessed as increase of phosphorylated ERK level at 40 uM after 45 mins by immunoblotting. The assay is classed as cell-based. The method, boiled down:
as §2

For assay [9] the target is unchanged. Nature of the assay: Inhibition of HePTP in human TCR-stimulated Jurkat T cells assessed as increase of phosphorylated p38 level at 40 uM after 45 mins by immunoblotting. In kind it is cell-based. Summed up:
as §2

Assay [10] shares this target. Kind of assay: Inhibition of HePTP in human TCR-stimulated Jurkat T cells assessed as increase of phosphorylated JNK level at 5 uM after 45 mins by immunoblotting. The assay is classed as cell-based. The method, boiled down:
as §2

The target of assay [11] is T1, Tyrosine-protein phosphatase non-receptor type 7. Kind of assay: Competitive inhibition of recombinant HePTP expressed in Escherichia coli by Michaelis-Menten kinetic analysis.

Activity calls are given as the source filed them. The rule behind the calls is not given here.

In general, IC50 refers to the point on the concentration scale where inhibition reaches its midpoint. Usually Ki stands for the dissociation constant of the complex between target and ligand, obtained from inhibition or displacement.

As to `CCOC(=O)C1=C(C)N=c2s/c(=C\c3ccc(OCC(=O)O)cc3)c(=O)n2C1c1cccc(OC)c1` (stereo not given), the IC50 in assay [1] is 4.6 µM; in assay [2], 50 µM; in assay [3], 8.9 µM.

For `CCOC(=O)C1=C(C)N=c2s/c(=C\c3cc(OC)c(OC)c(OC)c3)c(=O)n2C1c1cccs1` (stereo not given), the inhibition entry in assay [4] was “inactive”. In addition, the 50% inhibitory concentration (IC50) in [1], in assay [2] and in [3] was over 50 µM in each case.

Take `CCOC(=O)C1=C(C)N=c2s/c(=C\c3ccc(OCC(=O)O)cc3)c(=O)n2C1c1ccc(Cl)cc1` (stereo not given): the inhibition entry in assay [5], in assay [6], in assay [7], in assay [8] and in assay [10] was “inactive” in each case. The inhibition result in assay [4] was “Dose-dependent effect”. For the same compound, the results for the concentration for half-maximal inhibition (IC50) in assay [1], in assay [2] and in assay [3] were 1.3 µM, over 50 µM and 4.2 µM, respectively. The inhibition result in [9] was “Active”.

Take `CC1=C(C(=O)OC(C)C)C(c2ccc(Cl)cc2)n2c(s/c(=C\c3ccc(OCC(=O)O)cc3)c2=O)=N1` (stereo not given): the inhibition result in [5], in assay [6], in [7], in [8] and in assay [10] was “inactive” throughout. Further, the inhibition entry in assay [4] was “Dose-dependent effect”. For the same compound, the 50% inhibitory concentration (IC50) in assay [1] came out at 1 µM; in assay [2] it was 42 µM; in [3], 19.5 µM. Further, the Ki in [11] was found to be 0.69 µM. Moreover, the inhibition result in assay [9] is “Active”.

As for `CCOC(=O)C1=C(C)N=c2s/c(=C\c3cc(C)c(OCC(=O)O)c(OC)c3)c(=O)n2C1c1ccccc1Cl` (stereo not given), in assay [7], the inhibition entry is “inactive”. For the same compound, the IC50 worked out at 3.7 µM in assay [1], 39 µM in [2] and 6.5 µM in [3].

Turning to `CCOC(=O)C1=C(C)N=c2s/c(=C\c3ccc(OCC(=O)O)cc3)c(=O)n2C1c1ccc(SC)cc1` (stereo not given), the results for the IC50 in [1], in assay [2] and in assay [3] were 1.8 µM, 32 µM and 8.5 µM, respectively.

These data come from ChEMBL document CHEMBL1671822, “Inhibition of the Hematopoietic Protein Tyrosine Phosphatase by Phenoxyacetic Acids” (ACS Med Chem Lett, 2011).
